From ChEMBL document CHEMBL1671756, “In vitro and in vivo antifungal susceptibilities of the Mucoralean fungus Cunninghamella” (2010)
≈ marks a conversion by molar mass, not a printed value. Calls of active or inactive are those of the source. No cut-off for these calls is given here.

What was measured:
[1] = tested on: Cunninghamella bertholletiae; test: Antifungal activity against Cunninghamella bertholletiae UTHSC 05-2275 infected in neutropenic OF1 mouse assessed as increase in mouse survival rate at 80 mg/kg, po qd administered 1 day after infection for 7 days relative to untreated control; format: functional, organism-based; design: dose 80 mg/kg
Method in brief: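 Male OF1 mice, about 30 g, made neutropenic with cyclophosphamide 200 mg/kg i.p. plus 5-fluorouracil 150 mg/kg i.v. 1 day before challenge. Infected i.v. via the lateral tail vein with 1 × 10⁴ CFU of hemacytometer-counted sporangiospores in 0.2 ml saline. Ceftazidime 5 mg/day s.c. on days 1–7. Oral treatment started 24 h after challenge; 10 mice per group; checked daily for 20 days; Kaplan-Meier mean survival time, log-rank test.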

[2] = tested on: Cunninghamella bertholletiae; test: Antifungal activity against Cunninghamella bertholletiae UTHSC 04-2581 infected in neutropenic OF1 mouse assessed as decreased fungal load in lung at 60 mg/kg, po qd administered 1 day post infection measured after 4 to 5 days relative to untreated control; format: functional, organism-based; design: dose 60 mg/kg
Method in brief: (§1)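 Neutropenic male OF1 mice (cyclophosphamide 200 mg/kg i.p. plus 5-fluorouracil 150 mg/kg i.v., day −1) were given 1 × 10⁴ CFU sporangiospores i.v. in 0.2 ml saline. Treatment from 24 h: 0.8 mg/kg i.v. or oral doses once daily; 10 mice per group. Killed at day 5 (day 4 if moribund). About half of brain, lungs and kidneys homogenized in saline; 10-fold dilutions plated on PDA for 24 h at 35°C; log₁₀ CFU/g tissue.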

[3] = tested on: Cunninghamella bertholletiae; test: Antifungal activity against Cunninghamella bertholletiae UTHSC 03-2241 infected in neutropenic OF1 mouse assessed as decreased fungal load in lung at 60 mg/kg, po qd administered 1 day post infection measured after 4 to 5 days relative to untreated control; format: functional, organism-based; design: dose 60 mg/kg; method in brief: as §1
[4] = tested on: Cunninghamella bertholletiae; test: Antifungal activity against Cunninghamella bertholletiae UTHSC 03-2241 infected in neutropenic OF1 mouse assessed as decreased fungal load in lung at 0.8 mg/kg, iv qd administered 1 day post infection measured after 4 to 5 days relative to untreated control; format: functional, organism-based; design: dose 0.8 mg/kg; method in brief: as §1
[5] = tested on: Cunninghamella bertholletiae; test: Antifungal activity against Cunninghamella bertholletiae FMR-9598 infected in neutropenic OF1 mouse assessed as decreased fungal load in kidney at 0.8 mg/kg, iv qd administered 1 day post infection measured after 4 to 5 days relative to untreated control; format: functional, organism-based; design: dose 0.8 mg/kg; method in brief: as §1
[6] = tested on: Cunninghamella bertholletiae; test: Antifungal activity against Cunninghamella bertholletiae UTHSC 06-1945 after 24 hrs by broth microdilution method; format: functional; details: UTHSC 06-1945, 24 h
Method in brief: (§2)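 CLSI broth microdilution for filamentous fungi. Isolates were stored at −80°C and subcultured on potato dextrose agar at 35°C. MICs were read after 24 h. […] The QC strain was Paecilomyces variotii ATCC 36257.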

[7] = tested on: Cunninghamella bertholletiae; test: Antifungal activity against Cunninghamella bertholletiae UTHSC 06-1945 infected in neutropenic OF1 mouse assessed as decreased fungal load in kidney at 60 mg/kg, po qd administered 1 day post infection measured after 4 to 5 days relative to untreated control; format: functional, organism-based; design: dose 60 mg/kg; method in brief: as §1
[8] = Antifungal activity against Cunninghamella echinulata UTHSC 01-2298 after 24 hrs by broth microdilution method; format: functional; method in brief: as §2
[9] = tested on: Cunninghamella bertholletiae; test: Antifungal activity against Cunninghamella bertholletiae UTHSC 03-2241 infected in neutropenic OF1 mouse assessed as decreased fungal load in kidney at 60 mg/kg, po qd administered 1 day post infection measured after 4 to 5 days relative to untreated control; format: functional, organism-based; design: dose 60 mg/kg; method in brief: as §1
[10] = Antifungal activity against Cunninghamella echinulata FMR 10973 after 24 hrs by broth microdilution method; format: functional; method in brief: as §2
[11] = tested on: Cunninghamella bertholletiae; test: Antifungal activity against Cunninghamella bertholletiae UTHSC 04-2581 after 24 hrs by broth microdilution method; format: functional; details: UTHSC 04-2581, 24 h; method in brief: as §2
[12] = tested on: Cunninghamella bertholletiae; test: Antifungal activity against Cunninghamella bertholletiae UTHSC 03-2241 after 24 hrs by broth microdilution method; format: functional; details: UTHSC 03-2241, 24 h; method in brief: as §2
[13] = tested on: Cunninghamella bertholletiae; test: Antifungal activity against Cunninghamella bertholletiae UTHSC 05-2275 infected in neutropenic OF1 mouse assessed as decreased fungal load in kidney at 80 mg/kg, po qd administered 1 day post infection measured after 4 to 5 days relative to untreated control; format: functional, organism-based; design: dose 80 mg/kg; method in brief: as §1
[14] = tested on: Cunninghamella bertholletiae; test: Antifungal activity against Cunninghamella bertholletiae FMR-9598 infected in neutropenic OF1 mouse assessed as decreased fungal load in lung at 60 mg/kg, po qd administered 1 day post infection measured after 4 to 5 days relative to untreated control; format: functional, organism-based; design: dose 60 mg/kg; method in brief: as §1
[15] = tested on: Cunninghamella bertholletiae; test: Antifungal activity against Cunninghamella bertholletiae UTHSC 04-2581 infected in neutropenic OF1 mouse assessed as decreased fungal load in kidney at 60 mg/kg, po qd administered 1 day post infection measured after 4 to 5 days relative to untreated control; format: functional, organism-based; design: dose 60 mg/kg; method in brief: as §1
[16] = tested on: Cunninghamella bertholletiae; test: Antifungal activity against Cunninghamella bertholletiae FMR-9598 after 24 hrs by broth microdilution method; format: functional; details: FMR-9598, 24 h; method in brief: as §2
[17] = Antifungal activity against Cunninghamella echinulata UTHSC 03-3725 after 24 hrs by broth microdilution method; format: functional; method in brief: as §2
[18] = tested on: Cunninghamella bertholletiae; test: Antifungal activity against Cunninghamella bertholletiae FMR-9598 infected in neutropenic OF1 mouse assessed as decreased fungal load in kidney at 60 mg/kg, po qd administered 1 day post infection measured after 4 to 5 days relative to untreated control; format: functional, organism-based; design: dose 60 mg/kg; method in brief: as §1
[19] = tested on: Cunninghamella bertholletiae; test: Antifungal activity against Cunninghamella bertholletiae UTHSC 05-2275 infected in neutropenic OF1 mouse assessed as decreased fungal load in kidney at 60 mg/kg, po qd administered 1 day post infection measured after 4 to 5 days relative to untreated control; format: functional, organism-based; design: dose 60 mg/kg; method in brief: as §1
[20] = Antifungal activity against Cunninghamella echinulata FMR 10974 after 24 hrs by broth microdilution method; format: functional; method in brief: as §2
[21] = tested on: Cunninghamella bertholletiae; test: Antifungal activity against Cunninghamella bertholletiae UTHSC 05-2275 infected in neutropenic OF1 mouse assessed as decreased fungal load in lung at 60 mg/kg, po qd administered 1 day post infection measured after 4 to 5 days relative to untreated control; format: functional, organism-based; design: dose 60 mg/kg; method in brief: as §1
[22] = tested on: Cunninghamella bertholletiae; test: Antifungal activity against Cunninghamella bertholletiae UTHSC 05-2275 infected in neutropenic OF1 mouse assessed as decreased fungal load in lung at 80 mg/kg, po qd administered 1 day post infection measured after 4 to 5 days relative to untreated control; format: functional, organism-based; design: dose 80 mg/kg; method in brief: as §1
[23] = tested on: Cunninghamella bertholletiae; test: Antifungal activity against Cunninghamella bertholletiae UTHSC 05-2275 after 24 hrs by broth microdilution method; format: functional; details: UTHSC 05-2275, 24 h; method in brief: as §2
[24] = tested on: Cunninghamella bertholletiae; test: Antifungal activity against Cunninghamella bertholletiae UTHSC 06-1945 infected in neutropenic OF1 mouse assessed as decreased fungal load in lung at 60 mg/kg, po qd administered 1 day post infection measured after 4 to 5 days relative to untreated control; format: functional, organism-based; design: dose 60 mg/kg; method in brief: as §1
[25] = tested on: Cunninghamella bertholletiae; test: Antifungal activity against Cunninghamella bertholletiae UTHSC 05-2275 infected in neutropenic OF1 mouse assessed as decreased fungal load in lung at 0.8 mg/kg, iv qd administered 1 day post infection measured after 4 to 5 days relative to untreated control; format: functional, organism-based; design: dose 0.8 mg/kg
Method in brief: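 Neutropenic male OF1 mice (cyclophosphamide 200 mg/kg i.p. + 5-fluorouracil 150 mg/kg i.v., day −1) were infected i.v. with 1 × 10⁴ CFU. Ten mice per group were treated from day 1 and killed by CO₂ on day 5, or on day 4 if moribund. Half of each brain, lung and kidney was homogenized in 1 ml saline. Ten-fold dilutions were plated on PDA for 24 h at 35°C and counted as log₁₀ CFU/g.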

Row | SMILES | Activity [1] | Activity [2] | Activity [3] | Activity [4] | Activity [5] | MIC [6] | Activity [7] | MIC [8] | Activity [9] | MIC [10] | MIC [11] | MIC [12] | Activity [13] | Activity [14] | Activity [15] | MIC [16] | MIC [17] | Activity [18] | Activity [19] | MIC [20] | other results
1 | CC[C@@H]([C@H](C)O)n1ncn(-c2ccc(N3CCN(c4ccc(OC[C@@H]5CO[C@@](Cn6cncn6)(c6ccc(F)cc6F)C5)cc4)CC3)cc2)c1=O [POSACONAZOLE] | Active | Active | Active | Active | Active | 0.5 µg/mL (≈ 0.713 µM) | Active | 16 µg/mL (≈ 22.8 µM) | Active | > 16 µg/mL | 0.5 µg/mL (≈ 0.713 µM) | 0.5 µg/mL (≈ 0.713 µM) | Active | Active | Active | 0.5 µg/mL (≈ 0.713 µM) | 1 µg/mL (≈ 1.43 µM) | Active | Active | > 16 µg/mL | Activity [21]: Active; Activity [22]: Active; MIC [23]: 0.5 µg/mL (≈ 0.713 µM); Activity [24]: Active
2 | C[C@@H]1[C@H](O)[C@@H](C)/C=C/C=C/C=C/C=C/C=C/C=C/C=C/[C@H](O[C@@H]2O[C@H](C)[C@@H](O)[C@H](N)[C@@H]2O)C[C@@H]2O[C@](O)(C[C@@H](O)C[C@@H](O)[C@H](O)CC[C@@H](O)C[C@@H](O)CC(=O)O[C@H]1C)C[C@H](O)[C@H]2C(=O)O [AMPHOTERICIN B] | Active | Active | Active | Active | Active | 4 µg/mL (≈ 4.33 µM) | Active | 16 µg/mL (≈ 17.3 µM) | Active | 4 µg/mL (≈ 4.33 µM) | 4 µg/mL (≈ 4.33 µM) | 4 µg/mL (≈ 4.33 µM) | Active | Active | Active | 2 µg/mL (≈ 2.16 µM) | 8 µg/mL (≈ 8.66 µM) | Active | Active | 8 µg/mL (≈ 8.66 µM) | Activity [25]: Active; Activity [21]: Active; Activity [22]: Active; MIC [23]: 2 µg/mL (≈ 2.16 µM); Activity [24]: Active
